Source: article PMC5420486 (Clinical cancer research : an official journal of the …, 2016)
Entries after “also recorded” stand apart in the source; their conditions may differ.

What was measured:
[1] = Plasma pharmacokinetics, noncompartmental analysis; assay type: in vivo, human; conditions: for Tmax: human, plasma, oral
How it was run: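 Patients were dosed orally once daily. Blood was drawn within 60 minutes predose and at 1, 2, 3, 4, 6, 8 and 24 h post dose on days 1 and 15, in both escalation and expansion cohorts. Cmax, Tmax, AUC0-24, AUC0-∞, T1/2, C24 and CL/F were derived from plasma test compound concentrations by noncompartmental analysis.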

[2] = tested on: Asian patients with advanced HCC; assay: Phase I dose-escalation, standard 3+3 design; assay type: in vivo
[3] = tested on: advanced HCC patients; assay: Pharmacogenomic and exploratory biomarker subgroup analyses of TTP; assay type: in vivo, human; conditions: 30 mg QD
How it was run: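 Advanced HCC patients took oral test compound once daily. For genotyping, venous blood DNA was typed at 20 SNPs in 14 candidate genes by Sanger sequencing or TaqMan assays. Circulating markers, including IL6, were measured by Searchlight at baseline (day 1). TTP ran from drug start to documented progression or death. Genotype was tested by time-to-event models with score (log-rank) test, unadjusted. Biomarkers were tested by proportional hazards regression, univariate and covariate-adjusted.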

[4] = tested on: advanced hepatocellular carcinoma (HCC) patients; assay: Anti-tumor activity and survival; assay type: in vivo, human
[5] = tested on: patients with advanced HCC; assay: Safety assessment: adverse events graded by CTCAE v3.0; assay type: in vivo, human; conditions: for Diarrhoea: treatment-related AE
[6] = tested on: patients with other solid tumors; conditions: other tumor types, predominantly non-Asian populations; cited from earlier work
[7] = tested on: Asia-Pacific patients with HCC; conditions: cited from earlier work
[8] = 30 mg QD, RECIST population (n=38)
[9] = 30 mg QD, mRECIST population (n=35)

## COc1cc2c(Oc3ccc(NC(=O)C4(C(=O)Nc5ccc(F)cc5)CC4)cc3F)ccnc2cc1OCCCN1CCOCC1 [foretinib]
[1]; 30 to 45 mg, day 15
  dose-proportionality assessment: dose proportionality was not achieved
[1]; day 15, N=6, interpret with caution
  oral clearance (CL/F), 45-mg dose compared with 30-mg dose: 50 % higher
[1]
  Tmax: 3 to 3.5 h
[1]; 30 mg
  Tmax: 3 h
[2]; Asian patients with advanced HCC, oral, first-line
  maximum tolerated dose (MTD): 30 mg QD
[2]; in vivo
  dose-limiting toxicities (DLTs): no DLTs
[3]; one or no copy of NR1I3/CAR CAT haplotype
  median TTP: ≈ 6 months
[3]; two copies of NR1I3/CAR CAT haplotype
  median TTP: ≈ 2 months
[4]; 30 mg QD
  median time to progression (TTP): 4.2 months
[4]; [8]
  Disease stabilization rate: 24 (63·2) n (%)
  Objective response rate: 3 (7·9) n (%)
  Patients achieving best overall response: Complete response: 0 n (%)
  Patients achieving best overall response: Disease progression: 14 (36.8) n (%)
  Patients achieving best overall response: Partial response: 3 (7.9) n (%)
  Patients achieving best overall response: Stable disease: 21 (55.3) n (%)
[4]; 30 mg QD, all enrolled patients treated at the MTD (N=39), Kaplan-Meier
  median overall survival (OS): 15.7 months
[4]; 30 mg QD, mRECIST
  Disease stabilization rate: 82.9%
  median duration of response: 7.6 months
[4]; [9]
  Disease stabilization rate: 29 (82·9) n (%)
  Objective response rate: 8 (22·9) n (%)
  Patients achieving best overall response: Complete response: 0 n (%)
  Patients achieving best overall response: Disease progression: 6 (17·1) n (%)
  Patients achieving best overall response: Partial response: 8 (22·9) n (%)
  Patients achieving best overall response: Stable disease: 21 (60·0) n (%)
[4]; 30 mg QD, mRECIST, 35 evaluable patients
  objective response rate (ORR): 22.9%
[4]; 30 mg QD, patients with baseline AFP ≥200 ng/mL (n=15), mRECIST population
  Patients achieving ≥50% reduction from baseline AFP: 7 (46·7) n (%)
[4]; 30 mg, baseline AFP ≥ 200 ng/mL
  patients with a 50% decrease from baseline AFP at at least one time point: 46.7%
[4]; 30 mg, mRECIST
  patients achieving a PR: eight
[5]; 30 mg
  fatal events: three
  relation of fatal events to study treatment: none of these events were considered related to study treatment
[5]; 30 mg QD
  dose reductions due to an AE: no patients; also recorded: no dose reductions
[5]; 30 mg QD, N=39, all patients
  Abdominal pain: 5 (12·8) n (%)
  Cough: 6 (15·4) n (%)
  Hypoalbuminaemia: 7 (17·9) n (%)
  Insomnia: 6 (15·4) n (%)
  Diarrhoea: 6 (15·4) n (%)
[5]; 30 mg QD, N=39, grade 3
  Abdominal pain: 3 (7·7) n (%)
  Cough: 0 n (%)
  Hypoalbuminaemia: 5 (12.8) n (%)
  Insomnia: 1 (2.6) n (%)
  Diarrhoea: 0 n (%)
[5]; 30 mg QD, N=39, grade 4
  Abdominal pain: 0 n (%)
  Cough: 0 n (%)
  Hypoalbuminaemia: 0 n (%)
  Insomnia: 0 n (%)
  Oedema peripheral: 1 (2.6) n (%)
  Diarrhoea: 0 n (%)
[6]
  previously reported MTD: 60 mg QD

## CNC(=O)c1cc(Oc2ccc(NC(=O)Nc3ccc(Cl)c(C(F)(F)F)c3)cc2)ccn1 [sorafenib]
[7]; Asia-Pacific patients with HCC
  patients requiring dose reduction: 30.9%
[7]; pivotal Asia-Pacific sorafenib study
  median OS: 6.5 months
